Experimental data from ChEMBL document CHEMBL1944553, “Structure-activity relationships of truncated C2- or C8-substituted adenosine derivatives as dual acting A₂A and A₃ adenosine receptor ligands” (J Med Chem, 2012).

How the values were obtained:
[1] = target: T1, Adenosine receptor A2a (Homo sapiens, UniProt P29274); assay: Displacement of [3H]CGS21680 from human adenosine A2A receptor expressed in HEK293 cells at 10 uM after 60 mins by […]; assay type: cell-based
Summary of the method: (§1)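 HEK-293 cells stably expressing human A2AAR. Membranes at 20 µg/tube were incubated with [3H]CGS21680 at 25 °C for 60 min in 50 mM Tris-HCl pH 7.4 with 10 mM MgCl2. Nonspecific binding was defined with 10 µM NECA, and reactions were stopped by GF/B filtration.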

[2] = target: T2, Adenosine receptor A3 (Homo sapiens) (UniProt P0DMS8); assay: Partial agonist activity at human recombinant adenosine A3 receptor expressed in CHO cells assessed as inhibition of forskolin-stimulated cAMP production at 10 uM incubated for 30 mins prior to forskolin addition by enzyme immunoassay relative to C1-IB-MECA; assay type: functional, cell-based
T2 sequence (whole entry): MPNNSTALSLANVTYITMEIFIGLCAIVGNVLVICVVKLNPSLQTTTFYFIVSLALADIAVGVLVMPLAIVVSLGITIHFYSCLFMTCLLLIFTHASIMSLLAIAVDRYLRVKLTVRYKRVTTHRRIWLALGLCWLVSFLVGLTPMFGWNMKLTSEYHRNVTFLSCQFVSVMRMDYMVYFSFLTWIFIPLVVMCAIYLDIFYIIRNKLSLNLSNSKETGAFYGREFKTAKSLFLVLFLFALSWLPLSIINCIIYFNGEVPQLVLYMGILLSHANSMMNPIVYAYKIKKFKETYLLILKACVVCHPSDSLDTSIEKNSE

[3] = target: T3, Adenosine receptor A1 (Homo sapiens) (UniProt P30542); assay: Displacement of [3H]R-PIA from human recombinant adenosine A1 receptor expressed in CHO cells at 10 uM after 60 mins by […]; assay type: cell-based
T3 sequence (whole entry): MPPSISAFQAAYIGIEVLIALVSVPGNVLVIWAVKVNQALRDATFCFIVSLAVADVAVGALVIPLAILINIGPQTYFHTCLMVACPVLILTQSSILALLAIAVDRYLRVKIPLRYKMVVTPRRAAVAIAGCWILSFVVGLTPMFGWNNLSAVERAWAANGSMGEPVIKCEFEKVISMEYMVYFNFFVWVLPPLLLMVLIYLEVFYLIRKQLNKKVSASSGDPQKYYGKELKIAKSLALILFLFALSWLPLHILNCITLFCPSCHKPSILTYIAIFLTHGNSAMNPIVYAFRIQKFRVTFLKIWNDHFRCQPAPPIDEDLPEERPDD
Summary of the method: (§2)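 Membranes (40 µg/tube) from CHO cells stably expressing human A1AR, incubated with 1 nM [3H]R-PIA at 25 °C for 60 min in 50 mM Tris-HCl pH 7.4 with 10 mM MgCl2. Nonspecific binding set with 10 µM NECA. GF/B filtration.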

[4] = target: T4, Adenosine receptor A3 (Homo sapiens, UniProt P0DMS8); assay: Displacement of [125I]I-AB-MECA from human adenosine A3 receptor expressed in CHO cells after 60 mins by gamma counting; assay type: cell-based
T4 sequence (P0DMS8 whole entry): T2 sequence (whole entry)
Summary of the method: (§3)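 hA3AR-CHO membranes (20 µg protein) with 0.5 nM [125I]I-AB-MECA and increasing ligand concentrations in 50 mM Tris-HCl pH 7.4, 10 mM MgCl2, 1 mM EDTA; 25 °C, 60 min. Nonspecific binding: 10 µM NECA. Filtered on GF/B, washed three times with ice-cold buffer, gamma-counted.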

[5] = target: T1, Adenosine receptor A2a; assay: Agonist activity at human recombinant adenosine A2A receptor expressed in CHO cells assessed as induction of cAMP production at 10 uM after 30 mins by enzyme immunoassay relative to NECA; assay type: functional, cell-based
[6] = target: T1, Adenosine receptor A2a; assay: Displacement of [3H]CGS21680 from human adenosine A2A receptor expressed in HEK293 cells after 60 mins by […]; assay type: cell-based; summary of the method: as §1
[7] = target: T5, Adenosine receptor A2b (Homo sapiens) (UniProt P29275); assay: Agonist activity at human recombinant adenosine A2B receptor expressed in CHO cells assessed as induction of cAMP production at 10 uM after 30 mins by immunoassay relative to NECA; assay type: functional, cell-based
T5 sequence (whole entry): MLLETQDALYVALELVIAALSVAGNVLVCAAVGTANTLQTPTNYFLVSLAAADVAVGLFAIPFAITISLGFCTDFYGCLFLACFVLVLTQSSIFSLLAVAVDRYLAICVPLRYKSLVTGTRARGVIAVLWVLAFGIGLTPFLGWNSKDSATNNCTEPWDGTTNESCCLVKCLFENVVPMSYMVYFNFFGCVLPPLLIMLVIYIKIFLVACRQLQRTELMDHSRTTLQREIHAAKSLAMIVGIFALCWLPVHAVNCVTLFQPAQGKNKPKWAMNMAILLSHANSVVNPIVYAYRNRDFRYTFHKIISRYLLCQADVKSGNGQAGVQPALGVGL

[8] = target: T1, Adenosine receptor A2a; assay: Agonist activity at human recombinant adenosine A2A receptor expressed in CHO cells assessed as induction of cAMP production after 30 mins by immunoassay; assay type: functional, cell-based
[9] = target: T2, Adenosine receptor A3 (Homo sapiens); assay: Competitive antagonist activity at human recombinant adenosine A3 receptor expressed in CHO cells assessed as inhibition of C1-IB-MECA-induced cAMP production preincubated for 30 mins prior to forskolin addition by enzyme immunoassay; assay type: functional, cell-based
[10] = target: T2, Adenosine receptor A3 (Homo sapiens); assay: Displacement of [125I]I-AB-MECA from human adenosine A3 receptor expressed in CHO cells at 10 uM after 60 mins by gamma counting; assay type: cell-based; summary of the method: as §3
[11] = system: Rattus norvegicus; assay: Antiinflammatory activity in Sprague-Dawley rat assessed as reduction in carrageenan-induced paw edema at 20 mg/kg, ip administered 30 mins before carrageenan challenge measured after 4 hrs by plethysmometer analysis; assay type: functional; set-up: scale not given: the % may be the effect or the level left; conditions: route intraperitoneal
Summary of the method: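 Male Sprague-Dawley rats (140–160 g, 5 weeks), acclimatized one week. Compound at 20 mg/kg given ip in 5% cremophor/5% ethanol in PBS; vehicle as control. After 30 min, 0.1 mL 1% carrageenan in saline was injected subplantar into the right hind paw, with saline in the left. Paw volume was read by plethysmometer at 0–24 h, 4 h included. Mean ± SD, ANOVA.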

[12] = target: T6, Adenosine receptor A1 (Homo sapiens, UniProt P30542); assay: Displacement of [3H]R-PIA from human recombinant adenosine A1 receptor expressed in CHO cells after 60 mins by […]; assay type: cell-based; summary of the method: as §2
T6 sequence (P30542 whole entry): T3 sequence (whole entry)

T1 sequence (P29274 whole entry): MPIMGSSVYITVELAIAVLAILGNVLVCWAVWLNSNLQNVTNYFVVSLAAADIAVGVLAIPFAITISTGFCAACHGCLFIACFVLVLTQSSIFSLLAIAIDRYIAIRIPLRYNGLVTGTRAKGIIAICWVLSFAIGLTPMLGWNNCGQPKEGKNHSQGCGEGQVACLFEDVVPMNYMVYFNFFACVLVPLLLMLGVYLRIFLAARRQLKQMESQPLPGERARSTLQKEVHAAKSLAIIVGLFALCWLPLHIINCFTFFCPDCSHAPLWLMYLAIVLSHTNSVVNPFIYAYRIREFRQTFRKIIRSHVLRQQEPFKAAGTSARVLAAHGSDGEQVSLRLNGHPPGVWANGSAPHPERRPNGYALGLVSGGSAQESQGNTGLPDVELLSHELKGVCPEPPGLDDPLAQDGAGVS

## CCCCC#Cc1nc(NCc2cccc(Cl)c2)c2ncn([C@@H]3OC[C@@H](O)[C@H]3O)c2n1
[1]
  inhibition: 42%
[2]
  inhibition: 39.7%
[3]
  inhibition: 9%
[4]
  Ki: 0.15 µM

## CCCC/C=C/c1nc2c(N)ncnc2n1[C@@H]1SC[C@@H](O)[C@H]1O
[2]
  inhibition: 6.1%

## CCCCC#Cc1nc(NCc2cccc(Br)c2)c2ncn([C@@H]3OC[C@@H](O)[C@H]3O)c2n1
[1]
  inhibition: 27%
[2]
  inhibition: 37.2%
[3]
  inhibition: 12%
[4]
  Ki: 0.067 µM

## CCCCC#Cc1nc(NCc2cccc(F)c2)c2ncn([C@@H]3SC[C@@H](O)[C@H]3O)c2n1
[1]
  inhibition: 46%
[2]
  inhibition: 47.6%
[3]
  inhibition: 24%
[4]
  Ki: 0.15 µM

## CCCCC#Cc1nc(NCc2cccc(I)c2)c2ncn([C@@H]3OC[C@@H](O)[C@H]3O)c2n1
[1]
  inhibition: 32%
[2]
  inhibition: 31.5%
[3]
  inhibition: 18%
[4]
  Ki: 0.22 µM

## CCCCC#Cc1nc(NCc2cccc(F)c2)c2ncn([C@@H]3OC[C@@H](O)[C@H]3O)c2n1
[1]
  inhibition: 25%
[2]
  inhibition: 29.5%
[3]
  inhibition: 9%
[4]
  Ki: 0.57 µM

## CCCC/C=C/c1nc(N)c2ncn([C@@H]3OC[C@@H](O)[C@H]3O)c2n1
[2]
  inhibition: 42.6%
[5]
  Activity: 83%
[3]
  inhibition: 31.9%
[6]
  Ki: 0.178 µM
[7]
  Activity: 1.8%
[4]
  Ki: 0.218 µM

## CCCCC#Cc1nc(NCc2cccc(I)c2)c2ncn([C@@H]3SC[C@@H](O)[C@H]3O)c2n1
[2]
  inhibition: 40%
[3]
  inhibition: 15%
[6]
  Ki: 4.89 µM
[4]
  Ki: 0.039 µM

## CCCC/C=C/c1nc(N)c2ncn([C@@H]3SC[C@@H](O)[C@H]3O)c2n1
[8]
  EC50: 0.0206 µM
[2]
  inhibition: 10.7%
[5]
  Activity: 109%
[9]
  Kb: 0.0239 µM
[7]
  Activity: 3.6%

## CCCCC#Cc1nc(NCc2cccc(Br)c2)c2ncn([C@@H]3SC[C@@H](O)[C@H]3O)c2n1
[2]
  inhibition: 25.2%
[3]
  inhibition: 12%
[6]
  Ki: 3.91 µM
[4]
  Ki: 0.024 µM

## CCCCCCc1nc2c(N)ncnc2n1[C@@H]1OC[C@@H](O)[C@H]1O
[1]
  inhibition: 5.8%
[2]
  inhibition: 12.9%
[10]
  inhibition: 24.7%
[3]
  inhibition: 18.1%

## CCCCC#Cc1nc(N)c2ncn([C@@H]3SC[C@@H](O)[C@H]3O)c2n1
[11]
  Activity: 51.1%
[2]
  inhibition: 2.8%

## CCCCCCc1nc(N)c2ncn([C@@H]3OC[C@@H](O)[C@H]3O)c2n1
[2]
  inhibition: 22.3%
[10]
  inhibition: 39%
[3]
  inhibition: 10%
[6]
  Ki: 2.16 µM

## CCCCC#Cc1nc2c(N)ncnc2n1[C@@H]1SC[C@@H](O)[C@H]1O
[2]
  inhibition: 1.7%
[7]
  Activity: 7%

## CCCCC#Cc1nc2c(N)ncnc2n1[C@@H]1OC[C@@H](O)[C@H]1O
[12]
  Ki: 0.29 µM
[1]
  inhibition: 27.2%
[2]
  inhibition: 24.5%
[4]
  Ki: 0.0317 µM

## CCCCC#Cc1nc(NCc2cccc(Cl)c2)c2ncn([C@@H]3SC[C@@H](O)[C@H]3O)c2n1
[2]
  inhibition: 47.2%
[3]
  inhibition: 25%
[6]
  Ki: 3.73 µM
[4]
  Ki: 0.024 µM

## CCCCC#Cc1nc(N)c2ncn([C@@H]3OC[C@@H](O)[C@H]3O)c2n1
[12]
  Ki: 0.74 µM
[8]
  EC50: 0.0803 µM
[2]
  inhibition: 17.4%
[5]
  Activity: 89.9%
[6]
  Ki: 0.0632 µM
[7]
  Activity: 1.9%
[4]
  Ki: 0.138 µM

## CCCC/C=C/c1nc2c(N)ncnc2n1[C@@H]1OC[C@@H](O)[C@H]1O
[12]
  Ki: 0.5 µM
[1]
  inhibition: 27.3%
[2]
  inhibition: 19.5%
[4]
  Ki: 0.0942 µM

## COc1ccc2c(c1)c(CC(=O)O)c(C)n2C(=O)c1ccc(Cl)cc1 [INDOMETHACIN]
[11]
  Activity: 49.7%
